The results in this text go back to ChEMBL document CHEMBL1687829, “Evaluation of hepatotoxicity with off-label oral-treatment doses of voriconazole for invasive fungal infections” (Antimicrob Agents Chemother, 2011).

For data set [1], the system named is Homo sapiens. The data set can be described thus: Toxicity in patient assessed as visual disturbance at 200 mg, po bid for 72 days. The class given is organism-based. The following applies: in vivo, 1728 h. Put shortly: (§1)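 Retrospective chart review of the same cohort: adults on ≥7 days of oral voriconazole treatment, either fixed 200 mg twice daily (n = 25) or weight-based dosing (n = 84). Visual disturbances were taken from the medical records as a secondary adverse-event endpoint and given as number (%) of patients per group.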

In data set [2] the test system is Homo sapiens. The data set can be described thus: Hepatotoxicity in patients assessed as three times increase in upper limit of normal bilirubin level at 200 mg, po bid for 72 days. The class given is toxicity, organism-based. The following applies: in vivo, 1728 h. Put shortly:
(§2)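 Retrospective cohort at one hospital, 2006–2008. Patients received ≥7 days of oral voriconazole treatment for possible, probable or proven invasive fungal infection, with baseline and follow-up liver enzymes available; prophylaxis use was excluded. Groups were fixed 200 mg twice daily (n = 25) or weight-based 4 mg/kg twice daily after day 1 (n = 84). Read-out was number (%) of patients with a value >5× baseline or >3× ULN.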

For data set [3], the system named is Homo sapiens. The data set can be described thus: Hepatotoxicity in patient assessed as five times increase in baseline AST level at 297.3 mg, po bid for 76.1 days. The class given is toxicity, organism-based. The following applies: in vivo, 1826.4 h. The method, boiled down: as §2
The subject of data set [4] is Homo sapiens. The data set can be described thus: Toxicity in patients assessed as adverse event at 297.3 mg, po bid for 76.1 days. The format is organism-based. The following applies: in vivo, 1826.4 h. The method, boiled down: (§3)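 Same retrospective cohort (fixed 200 mg twice daily, n = 25, versus weight-based oral dosing, n = 84; ≥7 days of treatment). The outcome was voriconazole discontinuation that the practitioner attributed to an adverse drug event, taken from the medical records. Counts and % per group were compared between groups.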

The subject of data set [5] is Homo sapiens. Briefly: Hepatotoxicity in patient assessed as three times increase in upper limit of normal AST level at 297.3 mg, po bid for 76.1 days. The following applies: in vivo, 1826.4 h. The format is toxicity, organism-based. Put shortly: as §2
The subject of data set [6] is Homo sapiens. The data set can be described thus: Hepatotoxicity in patients assessed as three times increase in upper limit of normal bilirubin level at 297.3 mg, po bid for 76.1 days. The format is toxicity, organism-based. The following applies: in vivo, 1826.4 h. The method, boiled down: as §2
The subject of data set [7] is Homo sapiens. The data set can be described thus: Hepatotoxicity in patient assessed as three times increase in upper limit of normal ALT level at 200 mg, po bid for 72 days. The class given is toxicity, organism-based. The following applies: in vivo, 1728 h. Put shortly:
as §2

Data set [8] deals with Homo sapiens. The data set can be described thus: Hepatotoxicity in patient assessed as three times increase in upper limit of normal […] level at 200 mg, po bid for 72 days. The format is toxicity, organism-based. The following applies: in vivo, 1728 h. The method, boiled down: as §2
In data set [9] the test system is Homo sapiens. Briefly: Hepatotoxicity in patient assessed as five times increase in baseline ALT level at 297.3 mg, po bid for 76.1 days. The format is toxicity, organism-based. The following applies: in vivo, 1826.4 h. The method, boiled down:
as §2

The subject of data set [10] is Homo sapiens. Briefly: Hepatotoxicity in patient assessed as three times increase in upper limit of normal […] level at 297.3 mg, po bid for 76.1 days. The format is toxicity, organism-based. The following applies: in vivo, 1826.4 h. The method, boiled down: as §2
Data set [11] deals with Homo sapiens. Briefly: Toxicity in patients assessed as adverse event at 200 mg, po bid for 72 days. The format is organism-based. The following applies: in vivo, 1728 h. Put shortly:
as §3

Data set [12] deals with Homo sapiens. The data set can be described thus: Hepatotoxicity in patients assessed as five times increase in baseline bilirubin level at 200 mg, po bid for 72 days. The format is toxicity, organism-based. The following applies: in vivo, 1728 h. The method, boiled down: as §2
Data set [13] relates to Homo sapiens. The data set can be described thus: Hepatotoxicity in patient assessed as five times increase in baseline […] level at 297.3 mg, po bid for 76.1 days. The class given is toxicity, organism-based. The following applies: in vivo, 1826.4 h. Put shortly:
as §2

Data set [14] has as its system Homo sapiens. The data set can be described thus: Hepatotoxicity in patient assessed as five times increase in baseline ALP level at 200 mg, po bid for 72 days. The format is toxicity, organism-based. The following applies: in vivo, 1728 h. Put shortly:
as §2

In data set [15] the test system is Homo sapiens. Briefly: Hepatotoxicity in patient assessed as five times increase in baseline ALT level at 200 mg, po bid for 72 days. The following applies: in vivo, 1728 h. The format is toxicity, organism-based. Put shortly: as §2
Data set [16] concerns Homo sapiens. Briefly: Hepatotoxicity in patient assessed as three times increase in upper limit of normal AST level at 200 mg, po bid for 72 days. The class given is toxicity, organism-based. The following applies: in vivo, 1728 h. Put shortly: as §2
The test system of data set [17] is Homo sapiens. The data set can be described thus: Toxicity in patient assessed as visual disturbance at 297.3 mg, po bid for 76.1 days. The following applies: in vivo, 1826.4 h. The class given is organism-based. The method, boiled down: as §1
Data set [18] concerns Homo sapiens. The data set can be described thus: Hepatotoxicity in patients assessed as five times increase in baseline bilirubin level at 297.3 mg, po bid for 76.1 days. The format is toxicity, organism-based. The following applies: in vivo, 1826.4 h. Put shortly:
as §2

The subject of data set [19] is Homo sapiens. Briefly: Hepatotoxicity in patient assessed as five times increase in baseline AST level at 200 mg, po bid for 72 days. The format is toxicity, organism-based. The following applies: in vivo, 1728 h. Put shortly: as §2
Data set [20] has as its system Homo sapiens. The data set can be described thus: Hepatotoxicity in patient assessed as three times increase in upper limit of normal ALT level at 297.3 mg, po bid for 76.1 days. The format is toxicity, organism-based. The following applies: in vivo, 1826.4 h. Put shortly: as §2

Take `C[C@@H](c1ncncc1F)[C@](O)(Cn1cncn1)c1ccc(F)cc1F` [VORICONAZOLE]: the Activity with Homo sapiens [1] is on record as 4%; in the data set on Homo sapiens [2], 16%; with Homo sapiens [3], 15.5%; with Homo sapiens [4], 16.9%; with Homo sapiens [5] it was 20.2%; in the data set on Homo sapiens [6] it was 6%. The Activity turned out to be 12% in the data set with Homo sapiens [7]; 32% in the data set on Homo sapiens [8]; 13.1% with Homo sapiens [9]; 11.9% with Homo sapiens [10]; 0% in the data set on Homo sapiens [11]; 12% in the data set on Homo sapiens [12]. Moreover, the Activity in the data set on Homo sapiens [13] was 3.6%; in the data set on Homo sapiens [14] it was 4%; with Homo sapiens [15] it was 24%; with Homo sapiens [16], 16%; in the data set on Homo sapiens [17], 3.6%; in the data set on Homo sapiens [18] it was 3.6%. Moreover, the Activity is on record as 12% in the data set on Homo sapiens [19] and 15.5% in the data set with Homo sapiens [20].
